Results published in ChEMBL document CHEMBL1687926, “14-Aminocamptothecins: their synthesis, preclinical activity, and potential use for cancer treatment” (J Med Chem, 2011).
Several values for one entry are separate records, joined by “and”; a condition that tells them apart may be missing. Equal entries are not always repeated.

How the values were obtained:
NCI-H460 [1] = assay: Cytotoxicity against human H460 cells after 72 hrs by alamar blue assay; format: functional, cell-based
Procedure, shortened: (§1)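 Cells seeded at 4 × 10³ per well and grown 24 h. Compounds dissolved in DMSO and diluted in medium to final concentrations, then incubated 72 h at 37 °C, 5% CO₂. Viable cells read by AlamarBlue; IC₅₀ taken as the concentration giving 50% growth inhibition.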

PC-3 [2] = assay: Cytotoxicity against human PC3 cells after 72 hrs by alamar blue assay; format: functional, cell-based; settings: PC-3, 72 h; procedure, shortened: as §1
HT-29 [3] = assay: Cytotoxicity against human HT-29 cells after 72 hrs by alamar blue assay; format: functional, cell-based; settings: HT-29, 72 h; procedure, shortened: as §1
SK-MEL-2 = assay: Cytotoxicity against human SK-MEL-2 cells after 72 hrs by alamar blue assay; format: functional, cell-based; settings: SK-MEL-2, 72 h; procedure, shortened: as §1
A-375 = assay: Cytotoxicity against human A375 cells after 72 hrs by alamar blue assay; format: functional, cell-based; settings: A-375, 72 h; procedure, shortened: as §1
Malme-3M = assay: Cytotoxicity against human MALME-3M cells after 72 hrs by alamar blue assay; format: functional, cell-based; procedure, shortened: as §1
DU-145 = assay: Cytotoxicity against human DU145 cells after 72 hrs by alamar blue assay; format: functional, cell-based; settings: DU-145, 72 h; procedure, shortened: as §1
LNCaP = assay: Cytotoxicity against human LNCAP cells after 72 hrs by alamar blue assay; format: functional, cell-based; procedure, shortened: as §1
IGROV-1 = assay: Cytotoxicity against human IGROV1 cells after 72 hrs by alamar blue assay; format: functional, cell-based; settings: IGROV-1, 72 h; procedure, shortened: as §1
NCI-H460 [4] = assay: Cytotoxicity against human H460 cells after 72 hrs by alamar blue assay in presence of 40 mg/ml HSA; format: functional, cell-based; settings: NCI-H460, 72 h
Procedure, shortened: (§2)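 H460 cells seeded at 4 × 10³ per well and grown 24 h. Compounds then cocultured with cells for 72 h at 37 °C, with or without 40 mg/mL human serum albumin. Viability read by AlamarBlue; IC₅₀ = 50% growth inhibition. Ratio compares the IC₅₀ with HSA to the IC₅₀ without.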

NCI-H460 [5] = assay: Ratio IC50 for human H460 cells after 72 hrs in presence of 40 mg/ml HSA to IC50 for human H460 cells after 72 hrs; format: functional; procedure, shortened: as §2
[6] = Cytotoxicity against human MESSA cells after 72 hrs by alamar blue assay; format: functional, cell-based; settings: MES-SA; procedure, shortened: as §1
[7] = Cytotoxicity against human MES-SA/Dx5 cells overexpressing MDR1 after 72 hrs by alamar blue assay; format: functional, cell-based; settings: MES-SA/Dx5, 72 h; procedure, shortened: as §1
NCI-H69 = assay: Cytotoxicity against human H69 cells after 72 hrs by alamar blue assay; format: functional, cell-based; settings: NCI-H69, 72 h; procedure, shortened: as §1
[8] = Resistance ratio of IC50 for human MES-SA/Dx5 cells overexpressing MDR1 after 72 hrs to IC50 for human MESSA cells after 72 hrs; format: functional
Procedure, shortened: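 Cytotoxicity compared in MDR1-overexpressing lines and their parental wild-type lines. 72 h exposure at 37 °C, viability by AlamarBlue, IC₅₀ at 50% growth inhibition. Resistance ratio = IC₅₀ in overexpressing line / IC₅₀ in parental line.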

[9] = Cytotoxicity against human bone marrow cell by CFU-GM assay; format: cell-based
[10] = Cytotoxicity against mouse bone marrow cell by CFU-GM assay; format: cell-based
Procedure, shortened: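 CFU-GM colony assay on normal human bone marrow (thawed) or mouse femoral marrow (freshly extracted). Human colonies scored after 16-18 days. IC₅₀ taken from triplicate assays.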

[11] = Ratio of IC50 for mouse bone marrow cell to IC50 for human bone marrow cell; format: cell-based; settings: bone marrow cells
Procedure, shortened: (§3)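 CFU-GM colony assay in triplicate at 2 × 10⁴ cells per culture, using thawed normal human bone marrow or fresh mouse femoral marrow. Colonies were scored after 16-18 days. The IC50 or IC90 from each species gave the mouse/human ratio.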

[12] = Ratio of IC90 for mouse bone marrow cell to IC90 for human bone marrow cell; format: ADME, cell-based; settings: bone marrow cells; procedure, shortened: as §3
[13] = Tmax in CD-1 mouse plasma at 50 mg/kg, ip by LC/MS/MS analysis; format: ADME, organism-based; design: dose 50 mg/kg, route intraperitoneal
Procedure, shortened: (§4)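 CD-1 mice (~25 g) given 50 mg/kg ip in 5% DMSO/5% Tween 80 in water; three mice per time point, sampled up to 480 min. Blood taken by cardiac puncture into EDTA, then whole brain excised and homogenized in water. Proteins precipitated with ice-cold acetonitrile containing propranolol internal standard; supernatant analysed by HPLC/MS/MS.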

[14] = Cmax in CD-1 mouse plasma at 50 mg/kg, ip by LC/MS/MS analysis; format: ADME, organism-based; design: dose 50 mg/kg, route intraperitoneal; procedure, shortened: as §4
[15] = AUC in CD-1 mouse plasma at 50 mg/kg, ip by LC/MS/MS analysis; format: ADME, organism-based; design: dose 50 mg/kg, route intraperitoneal; procedure, shortened: as §4
[16] = Half life in CD-1 mouse plasma at 50 mg/kg, ip by LC/MS/MS analysis; format: ADME, organism-based; design: dose 50 mg/kg, route intraperitoneal; procedure, shortened: as §4
[17] = Tmax in CD-1 mouse brain at 50 mg/kg, ip by LC/MS/MS analysis; format: ADME, organism-based; design: dose 50 mg/kg, route intraperitoneal; procedure, shortened: as §4
[18] = Cmax in CD-1 mouse brain at 50 mg/kg, ip by LC/MS/MS analysis; format: ADME, organism-based; design: dose 50 mg/kg, route intraperitoneal; procedure, shortened: as §4
[19] = AUC in CD-1 mouse brain at 50 mg/kg, ip by LC/MS/MS analysis; format: ADME, organism-based; design: dose 50 mg/kg, route intraperitoneal; procedure, shortened: as §4
[20] = Half life in CD-1 mouse brain at 50 mg/kg, ip by LC/MS/MS analysis; format: ADME, organism-based; design: dose 50 mg/kg, route intraperitoneal; procedure, shortened: as §4
[21] = Ratio of drug level in brain to plasma in CD-1 mouse at 50 mg/kg, ip; format: ADME, organism-based; design: dose 50 mg/kg, route intraperitoneal; procedure, shortened: as §4
NCI-H460 [22] = assay: Antitumor activity against human H460 cells xenografted in nu/nu mouse assessed as tumor growth inhibition at 40 mg/kg, po QD for 5 days followed by 2days without treatment for 2 weeks; format: functional; design: scale not given: the % may be the effect or the level left
Procedure, shortened: (§5)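 Female nude (nu/nu) mice (males for prostate model) implanted sc in the flank with tumor cells (1 × 10⁶ for H460). Dosing began at 100-150 mm³, 10 mice/group. Oral gavage in 5% DMSO/5% Tween 80/1% CMC in water, 5 days on/2 off per cycle, 2 or 4 cycles. Volume = length×width²/2, measured twice weekly. TGI = (1 − ΔT/ΔC)×100; TGD = extra days to reach 500 mm³ versus control.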

NCI-H460 [23] = assay: Antitumor activity against human H460 cells xenografted in nu/nu mouse assessed as tumor growth delay at 40 mg/kg, po QD for 5 days followed by 2days without treatment for 2 weeks; format: functional; procedure, shortened: as §5
HT-29 [24] = assay: Antitumor activity against human HT-29 cells xenografted in nu/nu mouse assessed as tumor growth inhibition at 40 mg/kg, […]; format: functional; design: scale not given: the % may be the effect or the level left; settings: route oral
HT-29 [25] = assay: Antitumor activity against human HT-29 cells xenografted in nu/nu mouse assessed as tumor growth delay at 40 mg/kg, […]; format: functional; settings: route oral
PC-3 [26] = assay: Antitumor activity against human PC3 cells xenografted in nu/nu mouse assessed as tumor growth inhibition at 40 mg/kg, po QD for 5 days followed by 2 days without treatment for 2 weeks; format: functional; design: scale not given: the % may be the effect or the level left; procedure, shortened: as §5
PC-3 [27] = assay: Antitumor activity against human PC3 cells xenografted in nu/nu mouse assessed as tumor growth delay at 40 mg/kg, po QD for 5 days followed by 2 days without treatment for 2 weeks; format: functional; procedure, shortened: as §5
Mus musculus [28] = assay: Toxicity in nu/nu mouse assessed as body weight loss at 40 mg/kg, po QD for 5 days followed by 2 days without treatment for 2 weeks; format: organism-based; design: dose 40 mg/kg, route oral; settings: in vivo
Procedure, shortened: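 Female nude (nu/nu) mice (males for prostate model) bearing sc xenografts, dosing started at 100-150 mm³, 10/group. Oral gavage in 5% DMSO/5% Tween 80/1% CMC in water, QD 5 days on/2 off per cycle, 2 or 4 cycles. Body weight recorded twice weekly; maximum loss reported.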

Mus musculus [29] = assay: Toxicity in nu/nu mouse assessed as body weight loss at 40 mg/kg, po QD for 5 days followed by 4 days without treatment for 2 weeks; format: organism-based; design: dose 40 mg/kg, route oral; settings: in vivo
H69AR = assay: Cytotoxicity against human H69AR cells overexpressing MRP1 after 72 hrs by alamar blue assay
[30] = Resistance ratio of IC50 for human H69AR cells overexpressing MRP1 after 72 hrs s to IC50 for human H69 cells after 72 hrs

SMILES: CCc1c2c(nc3ccccc13)-c1c(N)c3c(c(=O)n1C2)COC(=O)[C@]3(O)CC
- IC50 (NCI-H460 [1]; Homo sapiens, NCI-H460, 72 h): 7 nM
- IC50 (NCI-H460 [1]; nci-h460): 12 nM
- IC50 (PC-3 [2]): 24 nM
- IC50 (HT-29 [3]): 300 nM
- IC50 (SK-MEL-2): 130 nM
- IC50 (A-375): 7 nM
- IC50 (Malme-3M): 1200 nM
- IC50 (DU-145): 1200 nM
- IC50 (LNCaP): 120 nM
- IC50 (IGROV-1): 20 nM
- IC50 (NCI-H460 [4]): 120 nM
- Ratio (NCI-H460 [5]): 10
- IC50 [6]: 4 nM
- IC50 [7]: 12 nM
- IC50 (NCI-H69): 110 nM
- Ratio [8]: 3
- IC50 ([9]; Homo sapiens, Bone marrow cell): 620 nM
- IC90 ([9]; human, bone marrow cells): 4500 nM
- IC50 [10]: 110 nM
- selectivity ratio [11]: 6
- selectivity ratio [12]: 650
- Tmax [13]: 1 h
- Cmax [14]: 300 ng/mL
- AUC [15]: 1070 ng·h/mL
- half-life [16]: 4.17 h
- Tmax [17]: 1 h
- Cmax [18]: 300 ng/mL
- AUC [19]: 750 ng·h/mL
- half-life [20]: 4 h
- Kp [21]: 70
- Activity (NCI-H460 [22]): 84%
- Time (NCI-H460 [23]): 14 days
- Activity (HT-29 [24]): 101%
- Time (HT-29 [25]): 30 days
- Activity (PC-3 [26]): 107%
- Time (PC-3 [27]): 45 days
- Activity (Mus musculus [28]): 4%
- Activity (Mus musculus [29]): 3% and 8%
- IC50 (H69AR): 240 nM
- Ratio [30]: 2.2
